Assay [1] relates to Mycobacterium tuberculosis. Kind of assay: […]. The class given is functional, TN587. The method, boiled down: (§1)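 Strains were grown at 37 °C in 7H9 Middlebrook broth with 10% OADC, 0.05% Tween and 0.2% glycerol. Compounds were dissolved in DMSO and serially diluted 2-fold, then bacteria were added. Plates were incubated 6 days at 37 °C, then 24 h more with Alamar Blue. MIC was the lowest concentration (μg/mL) that prevented the colour change. Run in triplicate.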

Assay [2] has as its system Mycobacterium tuberculosis. Nature of the assay: […]. In kind it is functional, NHN382. In short, it runs like this: as §1

The structures appear in SMILES notation. Values after ≈ are worked out from the molar mass of the structure shown.

For orientation: MIC means the lowest concentration that inhibits growth of the organism. A higher MIC goes with a less susceptible organism. On to `CCCCOC(=O)Nc1cc2nc(C3CCCCC3)[nH]c2cc1N(CC)CC`, for which the MIC in assay [1] and in assay [2] was 1.25 µg/mL (≈ 3.23 µM) throughout.
Take `CCc1ccc(C(=O)Nc2cc3nc(C4CCCCC4)[nH]c3cc2N(C)C)cc1`: the MIC in assay [1] and in assay [2] was 0.16 µg/mL (≈ 0.41 µM) in each case.
Regarding `CCCCOC(=O)Nc1cc2nc(C3CCCCC3)[nH]c2cc1N(C)C`, the MIC amounted to 0.13 µg/mL (≈ 0.363 µM) in assay [1] and 0.06 µg/mL (≈ 0.167 µM) in assay [2].
With `NNC(=O)c1ccncc1` [ISONIAZID], the MIC in assay [1] and in assay [2] was 0.25 µg/mL (≈ 1.82 µM) throughout.

For the origin of these results see ChEMBL document CHEMBL3124890, “SAR studies on trisubstituted benzimidazoles as inhibitors of Mtb FtsZ for the development of novel antitubercular agents” (J Med Chem, 2013).
